Most compounds without a hit are left out; they make up all but 3.5% or so of the library.
MrgX1 antag – antagonists of human MrgX1 receptor, primary screen, HEK293 cells, Fluo-4 calcium flux; Mas-related G-protein coupled receptor member X1 (Homo sapiens), Q96LB2; BAM8-22 antagonism; hits give low values; B-score at 10 µM; 310,000 compounds, 1.3% hits; AID 588676, 2011;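 active = calcium-response B-score plate-corrected more than 3 library SD below zero, starting fluorescence within 5 deviations, no agonist response on first addition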;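 also: peak minus trough fluorescence over baseline after final BAM8-22 challenge near maximal dose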
Target sequence (Q96LB2 whole entry, looked up): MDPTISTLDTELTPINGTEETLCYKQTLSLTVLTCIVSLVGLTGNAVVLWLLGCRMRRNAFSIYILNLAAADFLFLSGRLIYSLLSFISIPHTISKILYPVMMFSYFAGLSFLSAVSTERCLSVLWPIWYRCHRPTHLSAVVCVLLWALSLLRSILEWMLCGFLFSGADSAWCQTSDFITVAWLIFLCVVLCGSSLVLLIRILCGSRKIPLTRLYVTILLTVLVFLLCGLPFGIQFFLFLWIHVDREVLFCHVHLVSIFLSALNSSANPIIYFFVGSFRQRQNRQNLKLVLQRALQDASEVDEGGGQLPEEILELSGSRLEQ
RGS4 block – RGS4 inhibitors, primary screen, cell-based, HEK293 M3R inducible RGS4, calcium flux; Fluo-4 calcium flux; hits give high values; triggered by carbachol at its EC20; B-score at 10 µM; 310,000 compounds, 0.45% hits; AID 463165, 2010; Regulator of G-protein signaling 4 (Homo sapiens), P49798;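 active = B-score, a plate-corrected calcium signal, over three deviations above library mean, with baseline fluorescence within five deviations of library mean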;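 also: RGS4 expression induced by doxycycline in cells with stable M3 receptor; B-score is computed from the integrated fluorescence ratio over baseline after carbachol; higher B-score means a larger calcium signal and so more RGS4 inhibition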
Target sequence (P49798 whole entry, looked up): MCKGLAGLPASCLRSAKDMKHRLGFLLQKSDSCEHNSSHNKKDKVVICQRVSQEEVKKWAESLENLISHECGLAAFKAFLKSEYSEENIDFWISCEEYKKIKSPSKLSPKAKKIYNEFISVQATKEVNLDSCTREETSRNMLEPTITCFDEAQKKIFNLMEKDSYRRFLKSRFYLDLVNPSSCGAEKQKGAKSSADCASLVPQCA
RGS4 act – RGS4 potentiators or activators, primary screen, cell-based, HEK293 M3R inducible RGS4, calcium flux; carbachol calcium flux Fluo4; hits give low values; B-score at 10 µM; 310,000 compounds, 0.92% hits;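 active = B-score of the integrated calcium signal more than 4 SD below the library mean, with starting fluorescence not abnormally high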;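 also: negative B-score means reduced calcium response which marks RGS4 activation or potentiation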
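Assay system: Inducible-RGS4 HEK293 cells carrying M3 receptor | Schedule: Compound preincubation 20 min at room temperature before agonist | Signal: Kinetic calcium fluorescence imaging with Fluo4-AM dye, 2 µM | Read-out basis: B score from integrated fluorescence ratio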
MrgX1 allo act – positive allosteric modulators of MrgX1, primary screen, HEK293 cells, Fluo-4 calcium flux; Mas-related G-protein coupled receptor member X1 (Homo sapiens), Q96LB2; FDSS; hits give high values; B-score at 10 µM; 310,000 compounds, 0.63% hits; AID 588675, 2011;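 active = plate-corrected calcium response at least 3 library SD above typical, normal starting fluorescence, not activating the receptor alone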;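 also: compound read alongside a low EC10 to EC30 dose of BAM8-22 agonist; peak minus trough fluorescence over baseline measured at the second addition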
MrgX1 ag – agonists of human MrgX1 receptor, primary screen, HEK293 cells, Fluo-4 calcium flux | Mas-related G-protein coupled receptor member X1 (Homo sapiens), Q96LB2 | Fluo-4 calcium fluorescence, agonist mode; hits give high values | B-score at 10 µM | 310,000 compounds, 0.44% hits;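 active = calcium response B-score plate-corrected fluorescence ratio at least 3 library SD, with starting fluorescence B-score inside 5 SD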
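Test system: HEK293 cells stably expressing human MrgX1 receptor; Input: fifteen thousand cells per well; Dosing: compound delivered in addition one of three; Schedule: overnight seeding, then 1 h dark dye loading; Technique: Fluo-4 NW calcium fluorescence; Measure: B-scored fluorescence response ratio; Controls: positive and negative controls per plate.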
MrgX1 antag conf – MrgX1 receptor antagonists, duplicate retest, confirmation, HEK293 cells, Fluo-4 calcium flux. shares compounds with MrgX1 antag. AID 602420, 2012. remaining BAM8-22 calcium response % of control (hits give low values), % at 10 µM. 2,300 compounds, 19% hits. BAM8-22 calcium flux; hits give low values;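 active = remaining agonist calcium response no higher than 100% minus 3 SD of agonist-only control wells, with starting fluorescence near control levels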;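 also: agonist BAM8-22 given at a near maximal EC90 to ECmax level; peak minus minimum fluorescence divided by baseline after agonist addition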
HEK293 Ca flux – nonspecific calcium signal in parental HEK293, confirmation, counter-screen for MrgX1 antagonist project, parental HEK293 cells, Fluo-4 calcium flux. shares compounds with MrgX1 antag. Fluo-4 calcium fluorescence, FDSS. fluorescence ratio F(max-min)/F0 at 10 µM. 4,000 compounds, 2% hits. AID 624111, 2012;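 active = duplicate-averaged calcium fluorescence ratio at least three times the standard deviation of buffer wells, a nonspecific response in parental cells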
HEK293 Ca counter – calcium response in parental HEK293 cells, primary screen, counter-screen for MrgX1 allosteric activator project, cell-based, Fluo-4 calcium flux, duplicate | shares compounds with MrgX1 antag | Fluo-4 fluorescence ratio; hits give high values | fluorescence ratio F(max-min)/F0 at 10 µM | 4,000 compounds, 0.4% hits;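 active = calcium fluorescence ratio, averaged over duplicates, at least 3 SD of the buffer-well ratio, meaning a nonspecific response in receptor-free cells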;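 also: untransfected parental HEK293 lacking MrgX1 used as counterscreen for MrgX1 allosteric activators; fluorescence change taken during the second addition on a kinetic imager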
HEK293 Ca cntr2 – calcium response in parental HEK293 cells, primary screen, counter-screen for MrgX1 agonist project, cell-based, Fluo-4 calcium flux, duplicate, agonist mode. shares compounds with MrgX1 antag. Fluo-4 calcium fluorescence (FDSS); hits give high values. fluorescence ratio F(max-min)/F0 at 10 µM. 4,000 compounds, 8.7% hits;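 active = calcium fluorescence ratio at least three times the spread of buffer wells, meaning a non-specific response in parental cells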
Hits are given with their value; 0 = inactive; - = no result given.

SMILES	MrgX1 antag	RGS4 block	RGS4 act	MrgX1 allo act	MrgX1 ag	MrgX1 antag conf	HEK293 Ca flux	HEK293 Ca counter	HEK293 Ca cntr2
O=C(Cc1ccccc1)Nc1cccc(-c2nnc(-c3ccco3)o2)c1	0	0	0	0	0	-	-	-	-
COc1ccc(C(=O)O)cc1S(=O)(=O)NCc1ccccn1	0	0	0	0	0	-	-	-	-
CCN(CC)c1ccc(-c2sc(Nc3ccccc3)n[n+]2-c2ccc(F)cc2)cc1	0	0	0	0	0	-	-	-	-
Nc1ccc(-c2nc3ccccc3[nH]2)cc1	0	0	0	0	0	-	-	-	-
O=C(Nc1cccnc1)c1cccc(S(=O)(=O)N2CCc3ccccc32)c1	0	0	0	0	0	-	-	-	-
Cc1ccc(C(=O)NCCc2nnc3ccc(SCC(=O)Nc4c(C)cc(C)cc4C)nn23)cc1	-5.69	0	0	0	0	0	0	0	0
CC(C)NC(=O)NC(=O)COc1ncnc2sccc12	-4.9	0	0	0	0	0	0	0	0
CCC(C)(C)n1nnnc1C(c1cc2cc3c(cc2[nH]c1=O)OCO3)N1CCCCC1 (stereo not drawn)	-5.86	0	0	0	0	0	0	0	0
Cc1nc(SCC(=O)Nc2ccc3c(c2)OCCO3)c2oc3ccccc3c2n1	-7.5	0	0	0	0	0	0	0	0
Cc1ccc(Nc2nc3ccccc3c(=O)s2)cc1	-7.3	0	0	0	0	0	0	0	0
CN1CCN(CCOc2ccc(-c3ccccc3)cc2)CC1	0	0	0	0	0	-	-	-	-
CCN(CC)CCn1c2c(c(SCC(=O)Nc3ccc(F)c(F)c3)nc1=O)CCC2	-9.5	0	0	0	0	0	0	0	0
O=c1cc(C(F)(F)F)[nH]c2ccc(C(F)(F)F)cc12	-4.7	0	0	0	0	0	0	0	0
O=C(O)c1ccc2c(c1)SC1=NS(=O)(=O)CCN12	-14.3	0	0	0	0	0	0	0	0
CCN1CCN(C(=O)c2cc(=O)c3cc(C)ccc3o2)CC1	0	0	0	0	0	-	-	-	-
COC(=O)c1cc2c(ccn2-c2ccc(F)cc2)n1Cc1ccc(C#N)cc1	-4.69	0	0	0	0	0	0	0	0
COc1ccc(Cl)cc1-n1c(C)ccc1C	-8.4	0	0	0	0	0	0	0	0
C=CCOc1ccc(C2C(C(=O)c3ccco3)=C(O)C(=O)N2c2nnc(C)s2)cc1 (stereo not drawn)	-5	0	0	0	0	0	0	0	0
CCCCN(S(=O)(=O)c1ccccc1)S(=O)(=O)c1ccccc1	0	0	0	0	0	-	-	-	-
COC(=O)C(Cc1ccccc1)NC(=O)CC(C)CC(=O)Nc1ccc(C)cc1 (stereo not drawn)	0	0	0	0	0	-	-	-	-
O=C(Nc1ccccc1)c1ccc2nc(-c3ccco3)c(-c3ccco3)nc2c1	-4.6	0	0	0	0	79%	0	0	0
Cc1ccc(Nc2c(-c3ccc(C)o3)nc3ncccn23)cc1	0	0	0	0	0	-	-	-	-
CCCCSc1nnc(CCNC(=O)OC(C)(C)C)o1	0	0	0	0	0	-	-	-	-
CCN1CCN(Cc2ccc(NC(=O)c3ccc(C)c(NC(=O)c4ccno4)c3)cc2C(F)(F)F)CC1	0	0	0	0	0	-	-	-	-
Oc1c(Br)cc(Br)cc1C=NCc1ccc(F)cc1	-5.18	0	0	0	0	0	0	0	0
SMILES	MrgX1 antag	RGS4 block	RGS4 act	MrgX1 allo act	MrgX1 ag	MrgX1 antag conf	HEK293 Ca flux	HEK293 Ca counter	HEK293 Ca cntr2
COCCNC(=O)C1CC2Cn3c(nc4cc(Cl)c(Cl)cc43)C2N1C (stereo not drawn)	-5.5	0	0	0	0	0	0	0	0
O=C(CSc1nnc(C2COc3ccccc3O2)o1)N1CCCc2ccccc21 (stereo not drawn)	-4.5	0	0	0	0	0	0	0	0
CCCCn1cnc2c(c(-c3ccccc3)c(-c3ccccc3)n2Cc2ccco2)c1=N	-14.2	0	0	0	0	0	0	0	0
CCOC(=O)C1CCCN(Cc2ccc(OC)c(OCc3ccccc3)c2)C1 (stereo not drawn)	0	0	0	0	0	-	-	-	-
CCOc1ccc(C(NC(C)=O)c2ccc(OC)c(OC)c2)cc1 (stereo not drawn)	-4.87	0	0	0	0	0	0	0	0
Cc1cc(N=Nc2ccccc2C(=O)O)c(C)c(C)c1O	-6.9	0	0	0	0	0	0	0	0
CN(C)CCCn1c(SCC(=O)Nc2nccs2)nnc1-c1ccncc1	0	0	0	0	0	-	-	-	-
CC(C)C1OC(c2cccc(NC(=O)c3cccs3)c2)OCC1(C)C (stereo not drawn)	0	0	0	0	0	-	-	-	-
O=C(Nc1ccccc1Cc1ccccc1)c1ccncc1	0	0	0	0	0	-	-	-	-
COc1ccc(NC(=O)CO/N=C2\CCCc3nonc32)cc1	0	0	0	0	0	-	-	-	-
Cc1cc(C)c2cc3c(N)c(C(=O)N4CCOCC4)sc3nc2c1	0	0	0	0	0	-	-	-	-
CC(=O)N/C(=C\c1ccc(F)cc1)C(=O)OCc1ccccc1	0	0	0	0	0	-	-	-	-
O=C(Nc1ccc2c(c1)CCCN2C(=O)c1ccco1)c1cc([N+](=O)[O-])ccc1Cl	0	0	0	0	0	-	-	-	-
CC(C)(O)C#Cc1ccc(CN2CCN(C3CCCCC3)C(CCO)C2)cc1 (stereo not drawn)	0	0	0	0	0	-	-	-	-
CCN(CC1CCCN(CCc2cccc(F)c2)C1)C(=O)c1cc(C)oc1C (stereo not drawn)	0	0	0	0	0	-	-	-	-
Cc1cc(C)c(C#N)c(SCC(=O)Nc2ccc3c(c2)OCO3)n1	-6.95	0	0	0	0	0	0	0	0
Cc1cc(C)cc(NC(=O)c2cc(S(=O)(=O)N3CCCC3)cn2C)c1	-6.91	0	0	0	0	0	0	0	0

Screening data deposited in PubChem BioAssay by Johns Hopkins Ion Channel Center.
